The source made the active and inactive calls. The calls are words filed in the database; no cut-off is given here.
Assays:
[1] = molecular target: T1, Kappa-type opioid receptor (Homo sapiens, UniProt P41145); experiment: Displacement of [3H]diprenorphine from human kappa opioid receptor expressed in CHO cell membrane by liquid scintillation and luminescence counter
[2] = molecular target: T1, Kappa-type opioid receptor; experiment: Agonist activity at human kappa opioid receptor expressed in CHO cell membrane assessed as stimulation of [35S]GTPgammaS binding; format: functional, cell membranes
Summary of the method: (§1)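 Membranes from CHOκ (human KOR, grown in DMEM-F12) or C6μ (rat MOR, DMEM) cells, 20 μg, incubated 60 min at 25 °C in 20 mM Tris-HCl pH 7.4, 5 mM MgCl2, 100 mM NaCl, 2.2 mM fresh DTT, 30 μM GDP, 0.1 nM [35S]GTPγS with compound; filtered on GF/C, scintillation counting; efficacy versus U69593 (KOR) or DAMGO (MOR); mean ± SEM of three experiments.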

[3] = molecular target: Mu-type opioid receptor (Rattus norvegicus) (UniProt P33535); experiment: Agonist activity at rat mu opioid receptor expressed in rat C6 cell membrane assessed as stimulation of [35S]GTPgammaS binding relative to DAMGO; format: functional, cell membranes; summary of the method: as §1
Mu-type opioid receptor [4] = molecular target: T2, Mu-type opioid receptor (Rattus norvegicus, UniProt P33535); experiment: Displacement of [3H]diprenorphine from rat mu opioid receptor expressed in rat C6 cell membrane by liquid scintillation and luminescence counter
Mu-type opioid receptor [5] = molecular target: T2, Mu-type opioid receptor; experiment: Agonist activity at rat mu opioid receptor expressed in rat C6 cell membrane assessed as stimulation of [35S]GTPgammaS binding; format: functional, cell membranes; summary of the method: as §1
[6] = molecular target: T1, Kappa-type opioid receptor; experiment: Agonist activity at human kappa opioid receptor expressed in CHO cell membrane assessed as stimulation of [35S]GTPgammaS binding relative to U69593; format: functional, cell membranes; summary of the method: as §1
[7] = molecular target: Mu-type opioid receptor (Rattus norvegicus) (UniProt P33535); experiment: Antagonist activity at rat mu opioid receptor expressed in rat C6 cell membrane assessed as DAMGO-stimulated of [35S]GTPgammaS binding; format: functional, cell membranes
Summary of the method: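 C6 glioma membranes with stably expressed rat MOR; antagonism of DAMGO-stimulated [35S]GTPγS binding reported as Ke; incubation 60 min, 25 °C, in Tris-HCl pH 7.4 with MgCl2, NaCl, DTT, 30 μM GDP, 0.1 nM [35S]GTPγS; filtration and scintillation read-out.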

T1 sequence (P41145 whole entry): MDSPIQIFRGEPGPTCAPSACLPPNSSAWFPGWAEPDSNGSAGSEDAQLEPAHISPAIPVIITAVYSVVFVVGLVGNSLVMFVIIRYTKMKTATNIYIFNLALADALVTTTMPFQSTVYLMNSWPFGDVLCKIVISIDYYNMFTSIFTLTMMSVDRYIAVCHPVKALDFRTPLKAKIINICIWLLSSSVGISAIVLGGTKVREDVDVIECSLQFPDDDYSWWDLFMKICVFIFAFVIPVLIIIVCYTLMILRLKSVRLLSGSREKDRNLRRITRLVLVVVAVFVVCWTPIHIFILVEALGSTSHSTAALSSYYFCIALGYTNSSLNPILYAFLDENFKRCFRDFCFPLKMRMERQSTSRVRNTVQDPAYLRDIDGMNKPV
T2 sequence (P33535 whole entry): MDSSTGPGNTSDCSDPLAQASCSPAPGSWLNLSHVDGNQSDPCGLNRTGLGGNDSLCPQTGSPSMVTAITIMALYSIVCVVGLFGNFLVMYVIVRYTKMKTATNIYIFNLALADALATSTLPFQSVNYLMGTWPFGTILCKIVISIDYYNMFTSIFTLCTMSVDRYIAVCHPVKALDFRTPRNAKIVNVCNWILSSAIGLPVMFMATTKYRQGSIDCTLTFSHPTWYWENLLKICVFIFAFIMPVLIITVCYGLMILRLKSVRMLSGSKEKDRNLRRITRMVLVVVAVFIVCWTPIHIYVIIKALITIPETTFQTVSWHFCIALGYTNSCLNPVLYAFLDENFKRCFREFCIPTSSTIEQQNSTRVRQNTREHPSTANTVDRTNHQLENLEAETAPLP
Chain of Mu-type opioid receptor (Rattus norvegicus) (P33535 whole entry): as above

O=C(/C=C/c1ccccc1[N+](=O)[O-])N[C@@H]1CC[C@@]2(O)[C@H]3Cc4ccc(O)c5c4[C@@]2(CCN3CC2CC2)[C@H]1O5
Ki [1]: 0.3 nM
EC50 [2]: 1.9 nM
Activity [3]: 6.7%
Ki (Mu-type opioid receptor [4]): 0.35 nM
EC50 (Mu-type opioid receptor [5]): 0.69 nM
Activity [6]: 81%

CC(=O)O[C@@]12CC[C@@H](NC(=O)/C=C/c3ccccc3)[C@@H]3Oc4c(O)ccc5c4[C@@]31CCN(CC1CC1)[C@@H]2C5
Ki [1]: 0.59 nM
EC50 [2]: 2.4 nM
Activity [3]: 19%
Ki (Mu-type opioid receptor [4]): 0.21 nM
EC50 (Mu-type opioid receptor [5]): 1 nM
Activity [6]: 97%

O=C(/C=C/c1ccccc1)N[C@@H]1CC[C@@]2(OC(=O)Cc3ccccc3)[C@H]3Cc4ccc(O)c5c4[C@@]2(CCN3CC2CC2)[C@H]1O5
Ki [1]: 0.26 nM
EC50 [2]: 0.49 nM
Activity [3]: 41%
Ki (Mu-type opioid receptor [4]): 0.28 nM
EC50 (Mu-type opioid receptor [5]): 1.3 nM
Activity [6]: 76%

O=C(/C=C/c1ccccc1)N[C@@H]1CC[C@@]2(O)[C@H]3Cc4ccc(O)c5c4[C@@]2(CCN3CC2CC2)[C@H]1O5
Ki [1]: 0.043 nM
EC50 [2]: 0.12 nM
Activity [3]: 21%
Ki (Mu-type opioid receptor [4]): 0.17 nM
EC50 (Mu-type opioid receptor [5]): 1.8 nM
Activity [6]: 100%

C=CCO[C@@]12CC[C@@H](NC(=O)/C=C/c3ccccc3)[C@@H]3Oc4c(O)ccc5c4[C@@]31CCN(CC1CC1)[C@@H]2C5
Ki [1]: 0.12 nM
EC50 [2]: 0.079 nM
Activity [3]: 39%
Ki (Mu-type opioid receptor [4]): 0.25 nM
EC50 (Mu-type opioid receptor [5]): 0.6 nM
Activity [6]: 120%

O=C(/C=C/c1ccccc1)N[C@@H]1CC[C@@]2(OCc3ccccc3)[C@H]3Cc4ccc(O)c5c4[C@@]2(CCN3CC2CC2)[C@H]1O5
Ki [1]: 0.86 nM
EC50 [2]: 0.78 nM
Activity [3]: 19%
Ki (Mu-type opioid receptor [4]): 0.16 nM
EC50 (Mu-type opioid receptor [5]): 2 nM
Activity [6]: 97%

O=C(/C=C/c1ccccc1)N[C@@H]1CC[C@@]2(OC(=O)c3ccccc3)[C@H]3Cc4ccc(O)c5c4[C@@]2(CCN3CC2CC2)[C@H]1O5
Ke [7]: 0.41 nM
Ki [1]: 1.1 nM
EC50 [2]: 9.8 nM
Activity [3]: inactive
Ki (Mu-type opioid receptor [4]): 0.42 nM
Activity [6]: 26%

O=C(/C=C/c1cccc([N+](=O)[O-])c1)N[C@@H]1CC[C@@]2(O)[C@H]3Cc4ccc(O)c5c4[C@@]2(CCN3CC2CC2)[C@H]1O5
Ki [1]: 0.36 nM
EC50 [2]: 0.12 nM
Activity [3]: 20%
Ki (Mu-type opioid receptor [4]): 0.11 nM
EC50 (Mu-type opioid receptor [5]): 0.18 nM
Activity [6]: 100%

COc1ccccc1/C=C/C(=O)N[C@@H]1CC[C@@]2(O)[C@H]3Cc4ccc(O)c5c4[C@@]2(CCN3CC2CC2)[C@H]1O5
Activity [3]: 21%
Activity [6]: 105%

O=C(/C=C/c1ccccc1Cl)N[C@@H]1CC[C@@]2(O)[C@H]3Cc4ccc(O)c5c4[C@@]2(CCN3CC2CC2)[C@H]1O5
Ki [1]: 0.27 nM
EC50 [2]: 0.4 nM
Activity [3]: 17%
Ki (Mu-type opioid receptor [4]): 0.079 nM
EC50 (Mu-type opioid receptor [5]): 12 nM
Activity [6]: 97%

— ChEMBL document CHEMBL1152799, “Mixed kappa/mu opioid receptor agonists: the 6 beta-naltrexamines” (J Med Chem, 2009)
